Here are results for six molecules from ChEMBL document CHEMBL1144306, “1-Hydroxyalkyl-3-phenylthioureas as novel HDL-elevating agents” (2005).

Common to all, as to assay type: functional
The subject of assay [1] is Rattus norvegicus. The experiment in a line: Effect on level of apolipoprotein (Apo) AI (relative to untreated control) in cholesterol fed-male rats at 78 mg/kg/day. An outline of the steps: (§1)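 Six male Sprague–Dawley rats per group, fed a cholic acid/cholesterol-supplemented diet, received compound in the diet ad libitum for eight days. Serum Apo A–I was measured by SDS-PAGE or by rat competition ELISA and reported as % change versus untreated controls (p < 0.05). Gemfibrozil was the internal positive control in each study.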

Assay [2] has as its system Rattus norvegicus. The experiment in a line: Effect on level of triglyceride in (relative to untreated control) in cholesterol fed-male rats at 78 mg/kg/day. A digest of the protocol: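 Compound given in diet ad libitum for eight days to groups of six male Sprague–Dawley rats on a cholic acid and cholesterol-supplemented diet. Serum triglycerides expressed as % change relative to untreated controls, with significance at p < 0.05. Gemfibrozil served as internal positive control within each study.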

For assay [3], the system named is Rattus norvegicus. The experiment in a line: Effect on level of high density lipoprotein cholesterol (relative to untreated control) in cholesterol fed-male rats at 78 mg/kg/day. An outline of the steps: (§2)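 Male Sprague–Dawley rats (groups of six) fed a cholic acid- and cholesterol-supplemented diet; compound mixed into the diet, given ad libitum for eight days. Lipoproteins were separated by ultracentrifugation, and cholesterol was measured by an enzymatic colorimetric method. Results are % change versus untreated controls, with significance at p < 0.05.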

The subject of assay [4] is Rattus norvegicus. The experiment in a line: Effect on level of total cholesterol (relative to untreated control) in cholesterol fed-male rats at 78 mg/kg/day. An outline of the steps:
as §2

Assay [5] concerns Rattus norvegicus. Briefly: Effect on change in body weight gain (relative to untreated control) in cholesterol fed-male rats at 78 mg/kg/day. An outline of the steps: (§3)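 Male Sprague–Dawley rats, six per group, on a cholic acid- and cholesterol-supplemented diet. Compounds were mixed into the diet and given ad libitum for eight days. Change in body weight gain is expressed as a percentage of untreated controls. Significance was set at p < 0.05 versus untreated controls.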

For assay [6], the system named is Rattus norvegicus. The experiment in a line: Effect on level of total cholesterol (relative to untreated control) in cholesterol fed-male rats at 62 mg/kg/day. An outline of the steps:
as §2

Assay [7] relates to Rattus norvegicus. Briefly: Effect on level of apolipoprotein (Apo) AI (relative to untreated control) in cholesterol fed-male rats at 62 mg/kg/day. An outline of the steps:
as §1

In assay [8] the test system is Rattus norvegicus. The experiment in a line: Effect on level of triglyceride in (relative to untreated control) in cholesterol fed-male rats at 62 mg/kg/day. A digest of the protocol: (§4)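 Serum triglycerides were measured in groups of six male Sprague–Dawley rats on a cholic acid/cholesterol-supplemented diet. Compound was dosed in the diet, ad libitum, for eight days. Results are % change relative to untreated controls, with significance at p < 0.05.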

Assay [9] concerns Rattus norvegicus. Briefly: Effect on change in body weight gain (relative to untreated control) in cholesterol fed-male rats at 62 mg/kg/day. An outline of the steps:
as §3

Assay [10] relates to Rattus norvegicus. Briefly: Effect on level of high density lipoprotein cholesterol (relative to untreated control) in cholesterol fed-male rats at 62 mg/kg/day. An outline of the steps: as §2
The subject of assay [11] is Rattus norvegicus. Briefly: Effect on level of triglyceride in (relative to untreated control) in cholesterol fed-male rats at 38 mg/kg/day. A digest of the protocol:
as §4

The subject of assay [12] is Rattus norvegicus. The experiment in a line: Effect on change in body weight gain (relative to untreated control) in cholesterol fed-male rats at 38 mg/kg/day. A digest of the protocol: as §3
Assay [13] concerns Rattus norvegicus. Briefly: Effect on level of high density lipoprotein cholesterol (relative to untreated control) in cholesterol fed-male rats at 38 mg/kg/day. An outline of the steps: (§5)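 Cholic acid/cholesterol-fed male Sprague–Dawley rats (n = 6 per group) were dosed via diet ad libitum for eight days. Lipoproteins were separated by ultracentrifugation and HDL cholesterol was quantified by an enzymatic colorimetric method. Values are % change relative to untreated controls, with significance at p < 0.05. Gemfibrozil was the internal positive control.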

Assay [14] concerns Rattus norvegicus. The experiment in a line: Effect on level of apolipoprotein (Apo) AI (relative to untreated control) in cholesterol fed-male rats at 38 mg/kg/day. An outline of the steps:
as §1

Assay [15] deals with Rattus norvegicus. The experiment in a line: Effect on level of total cholesterol (relative to untreated control) in cholesterol fed-male rats at 38 mg/kg/day. A digest of the protocol: as §2
For assay [16], the system named is Rattus norvegicus. Briefly: Effect on level of triglyceride in (relative to untreated control) in cholesterol fed-male rats at 76 mg/kg/day. An outline of the steps: as §4
Assay [17] has as its system Rattus norvegicus. The experiment in a line: Effect on level of apolipoprotein (Apo) AI (relative to untreated control) in cholesterol fed-male rats at 76 mg/kg/day. An outline of the steps: as §1
The subject of assay [18] is Rattus norvegicus. The experiment in a line: Effect on change in body weight gain (relative to untreated control) in cholesterol fed-male rats at 76 mg/kg/day. An outline of the steps: as §3
Assay [19] relates to Rattus norvegicus. The experiment in a line: Effect on level of total cholesterol (relative to untreated control) in cholesterol fed-male rats at 76 mg/kg/day. An outline of the steps: as §2
Assay [20] deals with Rattus norvegicus. Briefly: Effect on level of high density lipoprotein cholesterol (relative to untreated control) in cholesterol fed-male rats at 76 mg/kg/day. An outline of the steps:
as §2

In assay [21] the test system is Rattus norvegicus. The experiment in a line: Effect on level of total cholesterol (relative to untreated control) in cholesterol fed-male rats at 63 mg/kg/day. A digest of the protocol:
as §2

Assay [22] concerns Rattus norvegicus. The experiment in a line: Effect on level of triglyceride in (relative to untreated control) in cholesterol fed-male rats at 63 mg/kg/day. A digest of the protocol: as §4
Assay [23] deals with Rattus norvegicus. The experiment in a line: Effect on change in body weight gain (relative to untreated control) in cholesterol fed-male rats at 63 mg/kg/day. An outline of the steps:
as §3

The test system of assay [24] is Rattus norvegicus. Briefly: Effect on level of apolipoprotein (Apo) AI (relative to untreated control) in cholesterol fed-male rats at 63 mg/kg/day. A digest of the protocol:
as §1

Assay [25] relates to Rattus norvegicus. Briefly: Effect on level of high density lipoprotein cholesterol (relative to untreated control) in cholesterol fed-male rats at 63 mg/kg/day. An outline of the steps: as §2
Assay [26] deals with Rattus norvegicus. Briefly: Effect on level of total cholesterol (relative to untreated control) in cholesterol fed-male rats at 60 mg/kg/day. A digest of the protocol: as §2
For assay [27], the system named is Rattus norvegicus. Briefly: Effect on level of apolipoprotein (Apo) AI (relative to untreated control) in cholesterol fed-male rats at 60 mg/kg/day. A digest of the protocol:
as §1

The test system of assay [28] is Rattus norvegicus. The experiment in a line: Effect on level of high density lipoprotein cholesterol (relative to untreated control) in cholesterol fed-male rats at 60 mg/kg/day. A digest of the protocol: as §5
The subject of assay [29] is Rattus norvegicus. Briefly: Effect on level of triglyceride in (relative to untreated control) in cholesterol fed-male rats at 60 mg/kg/day. A digest of the protocol: as §4
Assay [30] relates to Rattus norvegicus. The experiment in a line: Effect on change in body weight gain (relative to untreated control) in cholesterol fed-male rats at 60 mg/kg/day. An outline of the steps:
as §3

Turning to `Cc1ccc(Cl)cc1/N=C(\S)N1CCC(O)C1` (stereo not given), the Activity in the assay with Rattus norvegicus [1] is given as 4%; with Rattus norvegicus [2] it was -24%; in the assay on Rattus norvegicus [3] it was 9%; in the assay on Rattus norvegicus [4], -5%; with Rattus norvegicus [5], 2%.

Consider `Cc1ccc(Cl)cc1N/C(S)=N/C[C@@H](C)O`, for which the Activity with Rattus norvegicus [6] is -1%; in the assay with Rattus norvegicus [7] it was 25%; in the assay on Rattus norvegicus [8] it was -68%; with Rattus norvegicus [9], -69%; in the assay on Rattus norvegicus [10], 60%.

With `Cc1ccc(Cl)cc1/N=C(\S)NCC(=O)O`, the Activity in the assay on Rattus norvegicus [11] is 4%; with Rattus norvegicus [12], 10%; with Rattus norvegicus [13], 8%; in the assay on Rattus norvegicus [14], 14%; with Rattus norvegicus [15], 24%.

Consider `Cc1ccc(Cl)cc1N/C(S)=N/[C@@H](C)CO`, for which the Activity in the assay on Rattus norvegicus [16] stood at 1%; in the assay on Rattus norvegicus [17], 20%; in the assay with Rattus norvegicus [18], 10%; in the assay with Rattus norvegicus [19], 48%; in the assay on Rattus norvegicus [20], 32%.

Turning to `Cc1ccc(C)c(N/C(S)=N/CCO)c1`, the Activity in the assay with Rattus norvegicus [21] was 32%; in the assay on Rattus norvegicus [22], -32%; in the assay with Rattus norvegicus [23], -117%; with Rattus norvegicus [24], 0%; with Rattus norvegicus [25], 62%.

With `OCC/N=C(\S)Nc1cc(Cl)cc(Cl)c1`, the Activity in the assay with Rattus norvegicus [26] was 9%; in the assay on Rattus norvegicus [27] it was 48%; in the assay on Rattus norvegicus [28], 50%; in the assay on Rattus norvegicus [29], -35%; in the assay with Rattus norvegicus [30], -90%.
